From PubChem
Compounds with a hit are over-represented: about 3.4% of the library has one in this group of screens.
Arrestin-AP2 inh = human beta-arrestin and AP2 interaction inhibition; FITC-arrestin peptide / GST-AP2 beads, flow cytometry; AP2 beta2 appendage carries R879A mutation; inhibition, % at 10 µM; 0.31% of 340,000 active;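 active = inhibition above a set limit, near 3 SD of compounds lacking own fluorescence, cut at about 54% in these data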;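 also: plate controls were DMSO wells for no effect and 5 µM unlabelled arrestin peptide for full effect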
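System: GST-AP2 R879A glutathione beads. Medium: PBS with 0.05% Tween 20 and 0.1% BSA. Also added: FITC-arrestin peptide, 50 nM. Incubation: 12 min plus 1 h, RT. Measured by: high-throughput flow cytometry of beads, ex 488, em 535 nm. Evaluation: percent drop in bead-associated FITC signal.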
AHR act = activators of human aryl hydrocarbon receptor | AHR-responsive luciferase reporter cells, luminescence | activation, % at 5 µM | 2.5% of 320,000 active | P35869; in the data active = activation above about 47%;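 also: 0% = vehicle wells and 100% = reference agonist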
UCH37 inh = human UCH37 deubiquitinating enzyme inhibition; Q9Y5K5; purified proteasome/UCH37, Ub-AMC cleavage fluorescence; inhibition, % (no concentration beside the values); 0.33% of 330,000 active;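 active = mean inhibition over replicate wells above about 20%, limit read from the data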;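 also: 0% = compound-free wells with enzyme and 100% = wells lacking proteasome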
Target sequence (Q9Y5K5 whole entry, looked up): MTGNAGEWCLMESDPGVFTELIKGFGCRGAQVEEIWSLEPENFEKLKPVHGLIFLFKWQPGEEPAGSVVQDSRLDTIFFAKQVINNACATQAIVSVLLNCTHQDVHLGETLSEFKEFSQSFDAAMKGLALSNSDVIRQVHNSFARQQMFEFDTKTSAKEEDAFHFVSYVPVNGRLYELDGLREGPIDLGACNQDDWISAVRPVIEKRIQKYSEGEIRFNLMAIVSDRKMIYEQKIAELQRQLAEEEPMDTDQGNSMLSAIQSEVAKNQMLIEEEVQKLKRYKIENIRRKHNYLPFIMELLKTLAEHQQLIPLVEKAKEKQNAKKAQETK
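Assay system: Proteasome-bound UCH37. Buffer or medium: pH 7.4 Tris-HCl (50 mM) with ovalbumin, ATP-MgCl2, DTT. Incubation: 30 min preincubation with enzyme, 25 min cleavage at room temperature. Measured by: fluorescence, ex 355 nm, em 460 nm. Read-out basis: percent inhibition. Control set: wells without proteasome as full block, compound-free enzyme plus substrate as uninhibited.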
A3G deaminase = APOBEC3G (human) deaminase inhibition; inhibition, % at 20 µM; Q9HC16; 0.28% of 330,000 active; recombinant A3G, ssDNA deamination FAM/TAMRA fluorescence;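 active = inhibition of at least 40% at 20 µM, with no more than 30% in the related APOBEC3A deaminase screen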;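 also: plate controls were DMSO wells with A3G for no effect and wells lacking A3G enzyme for full effect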
A3A deaminase = blocks human APOBEC3A ssDNA deamination | P31941 | inhibition, % at 20 µM | recombinant A3A, FAM/TAMRA ssDNA deamination fluorescence | 0.41% of 330,000 active;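 active = at least 40% inhibition at 20 µM here, with at most 30% in a related deaminase screen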;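 also: plate controls were A3A with DMSO for no effect and wells lacking A3A enzyme for full effect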
Target sequence (P31941 whole entry, looked up): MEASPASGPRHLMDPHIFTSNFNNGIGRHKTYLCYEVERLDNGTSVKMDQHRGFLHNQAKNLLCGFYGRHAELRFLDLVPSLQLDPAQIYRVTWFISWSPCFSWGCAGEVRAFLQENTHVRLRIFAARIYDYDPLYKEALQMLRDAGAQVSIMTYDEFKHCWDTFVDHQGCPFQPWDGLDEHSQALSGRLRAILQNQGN
PolyA inhibitor = blocks polyadenylation in yeast reporter cells. S. cerevisiae SKY197-pL101 polyadenylation reporter, beta-gal luminescence; efflux-impaired pdr1/pdr3 knockout yeast; score 100 = 6 SD above DMSO. activity score, % at 12 µM. 0.02% of 300,000 active;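 active = lowest replicate activity score at least 50, where 100 means six control SD above control mean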;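 also: yeast exposed to compound for 9 h at 30 °C; higher score means more reporter readthrough which indicates perturbed polyadenylation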
AHR act confirm = confirmation of human aryl hydrocarbon receptor activators | shares compounds with AHR act | activation, % at 9 µM | human cells, AHR-responsive luciferase reporter, luminescence | 87% of 2,300 active; in the data active = activation above about 49%;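 also: HepG2 hepatoma cells carrying a DRE-driven firefly luciferase reporter; 0% = vehicle wells and 100% = reference agonist wells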
PXR act counter = counter-screen for AHR activators: human PXR activators; shares compounds with AHR act; cell-based PXR reporter, luciferase luminescence; activation, % at 11.6 µM; 88% of 2,300 active; AID 434939; in the data active = activation above about 11%;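 also: human hepatoma DPX-2 cells expressing full-length human PXR; 0% = DMSO and 100% = reference agonist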
* marks the source's active call; other numbers are inactive results; i = inactive; / = no result given.

SMILES	Arrestin-AP2 inh	AHR act	UCH37 inh	A3G deaminase	A3A deaminase	PolyA inhibitor	AHR act confirm	PXR act counter
COC(=O)NN=Cc1ccc(-c2cc(Cl)cc(Cl)c2)o1	/	/	0	/	/	/	/	/
NC(=O)c1oc2ccccc2c1NC(=O)c1ccc(F)cc1	-5	106*	-27	-7	-4	0	77*	/
O=c1oc2cc(O)ccc2cc1-c1nc2c(s1)CCc1ccccc1-2	7	14	-207	/	/	/	/	/
CCCCNC(=O)c1sc2ncnc(N3CCc4ccccc4C3)c2c1C	2	99*	2	4	5	-11	102*	24*
Cc1cc(/C=C2\NC(=S)NC2=O)c(C)n1-c1cccnc1	-3	100*	6	-1	4	9	59*	33*
C=CCNc1ncnc2c1[nH]c1ccc(Cl)cc12	-14	110*	-19	-7	-3	-3	113*	44*
Cc1ccc2c(c1)CCCN2C(=O)Nc1ccc2c(c1)OCO2	1	106*	3	1	-2	2	96*	83*
O=C(Nc1ccc2c(c1)OCO2)c1ccc(Br)s1	-5	131*	3	-5	-2	14	93*	25*
O=c1cc(-c2ccccc2)c2cc(Cl)ccc2[nH]1	-7	2	1	-5	-3	20	/	/
CC(/C=C/c1cccc([N+](=O)[O-])c1)=N/NC(=O)c1cccnc1	-1	85*	/	0	4	-12	77*	/
CNc1sc(C(=O)c2cccs2)c(N)c1-c1nc2ccccc2s1	5	89*	1	3	-2	-7	119*	82*
O=C(NCCCN1CCOCC1)C(=O)NN=Cc1ccccc1	/	/	0	/	/	/	/	/
O=C(Nc1ccc2c(c1)OCO2)c1ccc(Cl)nc1	-5	88*	0	-2	17	3	149*	23*
Cc1c(C2(O)CCCCC2)[nH]c2ccc(C(F)(F)F)cc12	9	80*	/	-3	5	/	81*	44*
CCOC(=O)c1c2ccc(OCC(=O)NN)cc2n2ccccc12	18	86*	-123	-4	-1	-9	90*	12*
COc1ccc(N(CC(=O)NN=C(C)c2ccccc2)S(=O)(=O)c2ccccc2)cc1	/	/	3	/	/	/	/	/
CCn1c(C)[n+](CC)c2ccc(S(=O)(=O)N(C)C)cc21	-19	2	4	36	85	20	/	/
CCN(/N=C/c1ccc(Cl)cc1)c1cc(=O)n(C)c(=O)[nH]1	/	121*	/	-3	-2	-12	71*	/
Cc1cccc(NC(=O)c2ccccc2OCC(=O)N2CCOCC2)c1C	3	-1	1	-5	1	-9	/	/
Cc1ccc(C2NC(=O)c3ccccc3N2)s1 (stereo unspecified)	-3	100*	-30	-3	1	5	91*	19*
N#Cc1ccc(C(=O)Nc2cc(S(=O)(=O)Nc3ccc(Cl)cc3)ccc2N2CCCCC2)cc1	38	105*	-19	31	-3	-4	58*	119*
COc1ccc(OC)c(Nc2nc(NCCC(C)C)nc(N)c2[N+](=O)[O-])c1	-14	20	5	-9	-2	-11	/	/
COc1cccc(Sc2ccccc2C=NNC(N)=O)c1	/	/	2	/	/	/	/	/
CCc1ccccc1NN=C(C)c1c(O)cc(C)oc1=O	/	/	5	/	/	/	/	/
CCOC(=O)C1CCN(C(=O)C(C)Sc2ccc(Cl)cc2)CC1 (stereo unspecified)	-1	3	2	-8	-1	4	/	/
SMILES	Arrestin-AP2 inh	AHR act	UCH37 inh	A3G deaminase	A3A deaminase	PolyA inhibitor	AHR act confirm	PXR act counter
C=CCn1c(O)c(N=NC(=S)Nc2cccc(C)c2)c2ccccc21	-5	123*	8	0	2	-41	78*	59*
CCCc1c(C(=O)NN=Cc2ccccc2OCc2ccc(F)cc2)nnn1-c1nonc1N	/	/	-42	/	/	/	/	/
CN(C(=S)NC(=O)c1ccc(F)cc1)C1CCCCC1	-11	1	5	-7	-3	15	/	/
Fc1ccccc1-c1nc(-c2ccccc2)no1	-5	93*	3	-1	-1	-2	126*	13*
Cc1ccc(NC(=O)CN2C(=O)N/C(=C/c3cc(C)n(-c4ccc(C(=O)O)cc4)c3C)C2=O)cc1	44	/	10	/	/	/	/	/
COc1ccc(OCC(=O)NN=Cc2ccc(OC)c(OC)c2C(=O)O)cc1	/	/	1	/	/	/	/	/
Cc1ccc(C(=O)Nc2ccccc2-c2ccccc2)cc1[N+](=O)[O-]	-1	9	0	-1	6	-7	/	/
CC(=O)c1c(N2CCOCC2)[nH]c(-c2ccccc2)nc1=S	3	136*	5	-10	-2	-6	122*	75*
N/C(=N\c1nc2ccccc2o1)NC(=O)c1ccccc1F	19	104*	0	-7	-4	-27	167*	15*
CCCOc1ccc(C=NNC(=O)c2ccc3c(c2)OCO3)c(OCCC)c1	/	/	2	/	/	/	/	/
CN(C)S(=O)(=O)c1cccc(NC(=O)c2ccc3c(c2)OCCO3)c1	-3	102*	2	-13	-3	13	92*	110*
COc1ccc(OC)c(C=NN(C)c2ccccc2)c1	/	/	1	/	/	/	/	/
COCCNC(=S)N/N=C/c1ccc(-c2ccc([N+](=O)[O-])cc2)o1	-2	128*	/	-8	-5	-16	89*	11*
CC/C(=N\NC(=S)Nc1cccc(C)c1)c1ccccc1	15	87*	/	-2	-4	-5	55*	24*
CCNC(=S)NN=Cc1ccco1	/	/	5	/	/	/	/	/
CN(C)C=Nc1c(C#N)cnn1-c1nc2ccccc2s1	/	/	1	/	/	/	/	/
COc1ccc(C=NNC(=O)c2ccccc2OC)cc1COc1ccc(C)cc1	/	/	-2	/	/	/	/	/
CCC(C)Nc1nc(N)c([N+](=O)[O-])c(Nc2cc(OC)ccc2OC)n1 (stereo unspecified)	4	80*	6	6	6	-11	127*	76*
COc1ccccc1CNC(=O)CSc1ccc(C(=O)Nc2ccccc2OC)cc1[N+](=O)[O-]	3	90*	4	-8	2	-4	85*	105*
COC(C(=O)NN=C(C)CC(=O)Nc1ccc(Cl)cc1C)c1ccccc1 (stereo unspecified)	/	/	1	/	/	/	/	/
CN1CCN(c2ccc(Cl)cc2NC(=O)C2COc3ccccc3O2)CC1 (stereo unspecified)	5	108*	0	-2	4	12	90*	30*
O=C(N/N=C/c1ccc(-n2ccnc2)cc1)c1cccs1	-11	97*	/	-7	-1	-7	65*	23*
Cc1nc(NCCOc2ccccc2)sc1C(=O)Nc1ccccc1	4	88*	2	-10	-3	-19	145*	47*
